Source: PubChem
Only some compounds are listed: those with a hit (about 2.6% of all), similar ones and a draw of the others.
STEP block = inhibitors of human striatal-enriched phosphatase STEP | AID 588621 | actives 0.25% (n = 360,000) | recombinant STEP, OMFP fluorogenic substrate, fluorescence | P54829 | inhibition, % at 20 µM;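 active = inhibition at 20 µM, scaled per plate between control wells, above about 37%, limit read from the data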;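 also: 0% = DMSO with enzyme and substrate and 100% = substrate only without enzyme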
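Material: STEP (striatal-enriched tyrosine phosphatase) enzyme, cell-free | Medium: 50 mM Bis-Tris pH 6.0 with 2.5 mM DTT and 0.005% Tween 20 | Read-out: Percent inhibition scaled to no-enzyme and uninhibited-enzyme controls, plate-pattern corrected | Signal: Fluorescence read at 480 nm ex / 540 nm em | Times: 20 min reaction, room temperature, in the dark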
LMPTP inh = LMPTP (human) inhibition; P24666; recombinant LMPTP-A, OMFP fluorogenic substrate, fluorescence intensity; inhibition, % at 20 µM; actives 0.22% (n = 360,000); AID 651560;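 active = compounds that cut the enzyme signal by at least half of the control window in the single-dose screen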;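 also: plate controls were DMSO wells with enzyme plus substrate for no effect and substrate without enzyme for full effect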
Target sequence (P24666 whole entry, looked up): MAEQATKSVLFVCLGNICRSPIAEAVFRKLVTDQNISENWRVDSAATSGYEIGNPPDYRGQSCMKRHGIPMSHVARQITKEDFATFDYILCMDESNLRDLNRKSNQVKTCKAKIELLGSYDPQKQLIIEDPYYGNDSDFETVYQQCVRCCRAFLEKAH
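Assay system: LMPTP-A, protein tyrosine phosphatase of low molecular weight / Medium: pH 6.0 Bis-Tris buffer with DTT and Triton X-100 / Schedule: 50 min enzyme reaction at room temperature, protected from light / Measured by: endpoint fluorescence intensity from OMFP dephosphorylation / Read-out basis: % inhibition relative to no-enzyme and uninhibited control wells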
NadD inh = inhibitors of Staphylococcus aureus NadD; purified NadD enzyme, colorimetric absorbance read-out; inhibition, % at 20 µM; actives 0.78% (n = 360,000); AID 602399; in the data active = inhibition above about 26%
Scp1 inh = Scp-1 (human) phosphatase inhibition; Q9GZU7; Recombinant Scp1, phosphopeptide, malachite green phosphate absorbance; inhibition, % at 20 µM; actives 0.88% (n = 340,000); AID 493091;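 active = inhibition above about 50% at 20 µM, limit read from the data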;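 also: plate controls were DMSO wells with enzyme for no effect and wells lacking enzyme for full effect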
Target sequence (Q9GZU7 76-261 limits assumed): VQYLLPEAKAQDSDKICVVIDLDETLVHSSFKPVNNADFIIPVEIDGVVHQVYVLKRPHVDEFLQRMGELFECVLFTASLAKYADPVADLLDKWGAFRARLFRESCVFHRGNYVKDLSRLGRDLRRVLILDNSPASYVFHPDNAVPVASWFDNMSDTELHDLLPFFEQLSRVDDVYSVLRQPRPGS
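System: truncated SCP-1 phosphatase (76-261aa); medium: Tris acetate buffer pH 5.5 with MgCl2 and Tween-20; incubation: 45 min room-temperature reaction, 5 min colour, 30 min stabiliser; compound: single 20 µM dose, 1% DMSO; reagent: Phosphorylated 17-residue peptide substrate; read-out: % inhibition at 20 µM; technique: colorimetric free-phosphate detection, absorbance 630 nm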
rCAG binder = molecules binding r(CAG) RNA repeats. r(CAG) RNA repeat, TO-PRO-1 dye displacement fluorescence. inhibition, % at 3 µM. actives 1.3% (n = 370,000);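 active = inhibition above the plate cutoff, the mean of all test compounds on that plate plus 3 SD, cut at about 35% in these data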;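 also: 0% = DMSO alone and 100% = 100 µM mitoxantrone as full dye displacement; higher means more dye released from RNA so lower well fluorescence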
* = called active by the depositor; . = no result shown.

SMILES	STEP block	LMPTP inh	NadD inh	Scp1 inh	rCAG binder
Cc1ccc(S(=O)(=O)Nc2ccccc2N2CCCCC2)cc1	2	3	7	-5	1
O=C(NC(c1ccc(Cl)cc1)c1cc(Cl)c2cccnc2c1O)c1cccnc1 (stereo not drawn)	6	1	47*	-11	0
O=C(CCCN1C(=O)/C(=C/c2cccs2)SC1=S)NNC(=O)c1ccccc1O	-3	0	28*	1	4
O=C(N/N=C/c1cc(Cl)ccc1O)c1ccc(Br)cc1	91*	72*	5	98*	8
CCN1/C(=C/c2ccc3cc(C)ccc3[n+]2CC)Sc2cc(C)ccc21	4	50*	24	34	-12
Cc1cccc(NC(=O)CSc2ccc(-c3ccco3)nn2)c1	-1	0	2	-4	11
O=C1N/C(=N/NC(=O)c2cccc3ccccc23)S/C1=C\c1ccccc1OCc1ccccc1	8	5	82*	-10	27
CCC(C)C(=O)OCC1(c2ccc(C)cc2OC(=O)C(C)C)CO1 (stereo not drawn)	0	-1	2	53*	0
Cc1cc(C(=O)N/N=C2\CC(=O)c3ccccc32)c(C)n1-c1ccc(F)cc1	3	4	31*	1	19
CCn1cc(C(=O)O)c(=O)c2cnc(N3CCN(C(=S)Nc4ccccc4Cl)CC3)nc21	5	51*	-2	2	1
CC(=O)Oc1cccc2c1C(=O)c1c(OC(C)=O)cc(C(=O)O)cc1C2=O	-1	1	-2	-6	0
CC(=O)Nc1ccc(C(=O)Nc2nc(-c3ccccn3)cs2)cc1	2	3	6	6	4
Cc1ccc2nc(-c3ccc(NC(=O)CSc4nnc(-c5ccccc5)n4Cc4ccco4)cc3)sc2c1	.	.	.	.	19
CCOC1=C2CN(S(=O)(=O)c3ccc(C)cc3)[C@H](c3cccc4ccccc34)C[C@H]2C(C#N)(C#N)C(C#N)(C#N)C1	-1	1	30*	.	.
CCCCOCCCNC(=O)C[C@H]1C[C@@]2(C(=O)OC)C(=C[C@H](COCc3ccccc3)O[C@@H]2C)N(Cc2ccco2)C1=O	.	.	.	.	4
CCc1ccc(S(=O)(=O)/N=C2/C=C(Sc3ncn[nH]3)C(=O)c3ccccc32)cc1	18	9	71*	5	.
CN(C)c1ccc(/C=C(/C#N)C(=O)Nc2nc3c(s2)CCN(Cc2ccccc2)C3)cc1	-34	14	57*	3	2
Oc1ccc(N=C/C=C/c2cccc(Br)c2)cc1-c1nc2ccccc2s1	11	23	41*	3	.
COc1ccccc1CC(=O)Nc1nc(-c2ccc(F)c(F)c2)cs1	0	3	-8	-14	4
COc1ccc(CNC(=O)c2[nH]c(C(F)(F)F)nc2-c2ccccc2)cc1OC	-2	-1	-1	.	3
CSc1ccc(/C=N/Nc2cccc(C(=O)O)c2)cc1	60*	14	-1	81*	.
CC1=C(C(=O)Nc2ccccc2)C(c2ccco2)C(C#N)=C(SCC(=O)Nc2cccc(C)c2C)N1 (stereo not drawn)	1	1	11	-5	6
Nc1nc(=S)c2ncn(C3OC(CO)C(O)C3O)c2[nH]1 (stereo not drawn)	43*	26	1	77*	28
CCOC(=O)N1CCN(c2cc(NCCC(=O)O)c3c4c(onc24)-c2ccccc2C3=O)CC1	-17	9	15	76*	.
CCc1csc(N2[C@H](CN(CCOC)S(=O)(=O)c3ccccc3[N+](=O)[O-])[C@H](c3ccccc3)[C@@H]2CO)n1	.	.	.	.	7
SMILES	STEP block	LMPTP inh	NadD inh	Scp1 inh	rCAG binder
COc1ccc(N2CCN(C(=O)c3ccccc3NS(=O)(=O)c3ccccc3)CC2)cc1	3	0	-9	0	13
COc1ccc([N+](=O)[O-])cc1C1NN=C(c2ccccc2O)S1 (stereo not drawn)	5	0	35*	-1	13
CCOC(=O)CN1C(=O)S/C(=C/c2ccc(N3CCCCC3)o2)C1=O	-10	-1	16	11	-15
COc1cc(O)c(C(C)=O)c(OC)c1	9	0	-1	-6	2
COC(=O)c1ccc(NC(=O)Nc2ccc([N+](=O)[O-])cc2)cc1	24	85*	-6	8	11
CCOC(=O)[C@@]12CN(C(=O)OC(C)(C)C)CC=C1N(Cc1ccc(OC)cc1)C(=O)[C@H]2CC(=O)N1CCCC1	.	.	.	.	2
Cc1c(C(c2cccc([N+](=O)[O-])c2O)c2c(C)n(C)n(-c3ccccc3)c2=O)c(=O)n(-c2ccccc2)n1C	-4	-2	8	10	4
O=C1c2cccc3cccc(c23)C(=O)C1(O)O	6	57*	-2	-10	0
